Results from ChEMBL document CHEMBL1151715, “Novel D-xylose derivatives stimulate muscle glucose uptake by activating AMP-activated protein kinase alpha” (J Med Chem, 2008).
Calls of active or inactive are those of the source.

Tests used:
[1] = Cytotoxicity against rat L6 cells by MTT assay; type: cell-based
In short: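 MTT assay on L6 myotubes after the treatment incubations: MTT at 2 mg/mL in αMEM for 30 min at 37 °C, formazan dissolved in DMSO, absorbance read at 570 nm.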

L6 [2] = assay: Effect on [3H]2-deoxy-D-glucose uptake in rat L6 cells at 250 uM relative to control; type: functional
In short: (§1)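 L6 myotubes were held in αMEM with 2% FCS and 23.0 mM D-glucose for 24 h. They were then treated with increasing concentrations in medium with 10% FCS and 23.0 mM D-glucose for 7 or 18 h; vehicle controls ran 18 h. After washing, uptake was measured with 0.1 mM dGlc plus 1.3 µCi/mL [3H]dGlc in PBS pH 7.4 for 5 min at room temperature. Ice-cold PBS stop, SDS lysis, scintillation counting; basal rate set to 100%.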

L6 [3] = assay: Effect on [3H]2-deoxy-D-glucose uptake in rat L6 cells at 500 uM relative to control; type: functional; in short: as §1
L6 [4] = assay: Effect on [3H]2-deoxy-D-glucose uptake in rat L6 cells at 1 mM relative to control; type: functional; in short: as §1
L6 [5] = assay: Effect on [3H]2-deoxy-D-glucose uptake in rat L6 cells at 200 uM relative to control; type: functional; in short: as §1
L6 [6] = assay: Increase in GLUT1myc abundance in rat L6 cell membrane at 5 uM after 18 hrs
L6 [7] = assay: Activation of 5-AMP-induced AMPKalpha in rat L6 cells assessed as reduction in hexose transport at 5 uM relative to control in presence of compound C; set-up: scale not given: the % may be the effect or the level left
L6 [8] = assay: Increase in GLUT1myc abundance in rat L6 cell membrane at 50 uM after 7 hrs; type: functional, cell-based
In short: (§2)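 Myc-tagged GLUT1 or GLUT4 L6 myotubes were preconditioned at 5.5 or 23.0 mM glucose for 24 h, then treated in 10% FCS medium for 7 h (18 h for the 5 µM agent). Insulin was 200 nM for 30 min. Intact cells were labeled with rabbit anti-myc (1:200), fixed in 3% formaldehyde, and given HRP anti-rabbit IgG (1:2000). OPD colour was read at 492 nm.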

L6 [9] = assay: Activation of 5-AMP-induced AMPKalpha in rat L6 cells assessed as […] phosphorylation at 5 uM relative to control; type: cell-based
In short: (§3)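 L6 myotubes preconditioned 24 h in αMEM with 2% FCS and 23.0 mM D-glucose, then given fresh medium with 10% (v/v) FCS, 23.0 mM D-glucose and test agent; controls received vehicle. Whole-cell lysates (Tris pH 7.5 with phosphatase and protease inhibitors) were blotted for AMPKα and […]-AMPKα, detected by ECL, and bands quantified by densitometry.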

[10] = Effect on [3H]2-deoxy-D-glucose uptake in human skeletal muscle cells at 5 uM relative to control; type: functional
Homo sapiens [11] = species on record: Homo sapiens; assay: Activation of 5-AMP-induced AMPKalpha in human skeletal muscle cells assessed as […] phosphorylation at 5 uM relative to control
In short: (§4)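 Primary human skeletal myoblasts from the rectus abdominis of a donor were differentiated into myotubes and treated in medium with 10% (v/v) FCS, 23.0 mM D-glucose and agent, with vehicle controls. Whole-cell lysates were Western blotted for total AMPKα and […]-AMPKα, with ECL detection and densitometry.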

L6 [12] = assay: Effect on [3H]2-deoxy-D-glucose uptake in rat L6 cells at 5 uM relative to control; type: functional, cell-based; conditions: TDE = time-dependent effect; in short: as §1
L6 [13] = assay: Increase in GLUT4myc abundance in rat L6 cell membrane at 5 µM after 18 hrs; type: functional, cell-based; in short: as §2
L6 [14] = assay: Inhibition of [3H]2-deoxy-D-glucose uptake in rat L6 cells at 5 uM in presence of 100 nM wortmannin; type: functional, cell-based
In short: (§5)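 L6 myotubes at 23 mM D-glucose received 100 nM wortmannin 30 min before the agents. Treatment ran in 10% FCS medium for 7 h (18 h for the 5 µM agent). A 5-min [3H]dGlc uptake (0.1 mM dGlc, 1.3 µCi/mL) in PBS at room temperature followed, with the vehicle basal rate set to 100%.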

L6 [15] = assay: Effect on [3H]2-deoxy-D-glucose uptake in rat L6 cells at 150 uM relative to control; type: functional, cell-based; conditions: TDE = time-dependent effect; in short: as §1
L6 [16] = assay: Increase in GLUT1myc abundance in rat L6 cell membrane at 150 uM after 7 hrs; type: functional, cell-based; in short: as §2
L6 [17] = assay: Effect on [3H]2-deoxy-D-glucose uptake in rat L6 cells at 50 uM relative to control; type: functional, cell-based; conditions: TDE = time-dependent effect; in short: as §1
Serum [18] = assay: Free concentration in fetal calf serum at 5 uM; conditions: cattle
L6 [19] = assay: Increase in GLUT1myc abundance in rat L6 cell membrane at 5 µM after 18 hrs; type: functional, cell-based; in short: as §2
L6 [20] = assay: Effect on [3H]2-deoxy-D-glucose uptake in rat L6 cells at 400 uM relative to control; type: functional; in short: as §1
Homo sapiens [21] = species on record: Homo sapiens; assay: Activation of 5-AMP-induced AMPKalpha in human skeletal muscle cells assessed as […] phosphorylation at 150 uM relative to control; in short: as §4
L6 [22] = assay: Inhibition of [3H]2-deoxy-D-glucose uptake in rat L6 cells at 150 uM in presence of 100 nM wortmannin; type: functional, cell-based; in short: as §5
[23] = Effect on [3H]2-deoxy-D-glucose uptake in human skeletal muscle cells at 150 uM relative to control; type: functional
L6 [24] = assay: Increase in GLUT1myc abundance in rat L6 cell membrane at 20 mM after 7 hrs; type: functional, cell-based; conditions: 150 uM, in the assay text read “at 150 uM” for “at 20 mM”; in short: as §2
Serum [25] = assay: Protein binding in fetal calf serum at 5 uM; type: ADME, cell-free, Bos taurus; conditions: cattle
In short: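 αMEM with 10% FCS was spiked at 4.6–23.0 µM and held 60 min at 37 °C for total concentration. Samples were ultrafiltered through a 10 kDa cutoff (4400g, 60 min), and the filtrate was hexane-extracted and analysed by LC-MS (SIR m/z 432) for free concentration.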

L6 [26] = assay: Activation of 5-AMP-induced AMPKalpha in rat L6 cells assessed as […] phosphorylation at 150 uM relative to control in presence of compound C; type: cell-based
L6 [27] = assay: Activation of 5-AMP-induced AMPKalpha in rat L6 cells assessed as […] phosphorylation at 150 uM relative to control; type: cell-based; in short: as §3
L6 [28] = assay: Increase in GLUT4myc abundance in rat L6 cell membrane at 150 uM after 7 hrs; type: functional, cell-based; in short: as §2

Q: With CCO[C@H]1[C@@H](CO)O[C@@H](c2ccccc2)O[C@H]1C(SCC)SCC as the molecule, how does the MCC [1] read?
A: The MCC was 0.6 mM.

Q: What about the “fold change (FC)” value (L6 [2]) of the same molecule?
A: Its value is 1.01.

Q: Which “fold change (FC)” value (L6 [3]) does the source give for CCS[C@@H]1OC[C@@H](O)[C@H](O)[C@H]1O here?
A: Its value is 0.93.

Q: And the MCC [1]?
A: The MCC was 1 mM.

Q: Which “fold change (FC)” value (L6 [4]) does the source give for O[C@@H]1[C@@H](O)[C@@H](OC2=CC=CCO2)OC[C@H]1O here?
A: The value was 0.99.

Q: What about the MCC [1] of the same molecule?
A: Its MCC is 5 mM.

Q: Which results are given for CCSC(SCC)[C@@H]1O[C@H](c2ccccc2)O[C@@H]2CO[C@H](c3ccccc3)O[C@@H]21?
A: fold change (FC) (L6 [5]): 1.06; Activity (L6 [6]): inactive; Activity (L6 [7]): 48.8%; Activity (L6 [8]): inactive; fold change (FC) (L6 [9]): 4.89; fold change (FC) [10]: 1.59; Activity (Homo sapiens [11]): Active; Activity (L6 [12]): tde; Activity (L6 [13]): Active; Activity (L6 [14]): Active; Activity (L6 [15]): tde; Activity (L6 [16]): inactive; Activity (L6 [17]): tde; free concentration (Serum [18]): 100 nM; MCC [1]: 50 mM; Activity (L6 [19]): inactive

Q: Which results are given for O[C@@H]1[C@@H](O)[C@H](ON2CCCCC2)OC[C@H]1O?
A: fold change (FC) (L6 [20]): 0.94; MCC [1]: 1 mM

Q: Which Activity (Homo sapiens [21]) does the source give for CCSC(SCC)[C@@H]1O[C@H](c2ccccc2)O[C@H](CO)[C@@H]1O here?
A: The Activity was “Active”.

Q: What about the Activity (L6 [8]) of the same molecule?
A: The Activity was “inactive”.

Q: And the Activity (L6 [22])?
A: Its Activity is “Active”.

Q: And the “fold change (FC)” value [23]?
A: Its value is 1.49.

Q: And the Activity (L6 [12])?
A: Its Activity is “tde”.

Q: What about the Activity (L6 [24]) of the same molecule?
A: The Activity was “inactive”.

Q: What about the Activity (L6 [15]) of the same molecule?
A: The Activity was “tde”.

Q: What about the Activity (L6 [16]) of the same molecule?
A: Its Activity is “inactive”.

Q: And the Activity (Serum [25])?
A: The Activity was 98%.

Q: What about the Activity (L6 [26]) of the same molecule?
A: Its Activity is 60%.

Q: What about the Activity (L6 [17]) of the same molecule?
A: Its Activity is “tde”.

Q: And the fold change (FC) (L6 [27])?
A: The fold change (FC) was 5.25.

Q: And the Activity (L6 [28])?
A: Its Activity is “Active”.

Q: And the Activity (L6 [19])?
A: The Activity was “inactive”.
